Assay results taken from ChEMBL document CHEMBL1145425, “Antitumor agents 259. Design, syntheses, and structure-activity relationship study of desmosdumotin C analogs” (2007).
Converted amounts (≈) assume the structure as drawn.

What follows are compounds tested on A549 (assay: Cytotoxicity against human A549 cells). Conditions: read-out: ED50 (the source's name).
Type: functional
Summary of the method: (§1)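 Sulforhodamine B growth assay. Lines kept in RPMI-1640 with 25 mM HEPES, 0.25% sodium bicarbonate, 10% FBS and kanamycin. Trypsinized cells seeded at 1500–7500 per well, with compound added from DMSO-diluted stock. After 3 days, attached cells fixed with cold 50% TCA, stained with 0.4% SRB, dye solubilized, absorbance read at 562 nm. ED50 is 50% growth reduction, averaged over at least three independent determinations.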

SMILES | EC50 [µg/mL]
COC1=C(C)C(=O)/C(=C(O)/C=C/c2cccs2)C(=O)C1(C)C | 4.5 (≈ 14.1 µM)
COC1=CC(O)=C(C(=O)/C=C/c2ccccc2)C(=O)C1(C)C | > 5
CCC1=C(OC)C(CC)(CC)C(=O)C(C(=O)/C=C/c2ccccc2)=C1O | 3.4 (≈ 9.59 µM)
CCC1=C(OC)C(CC)(CC)C(=O)C(C(=O)/C=C/c2ccc(C)cc2)=C1O | 4.6 (≈ 12.5 µM)
CCC1=C(OC)C(CC)(CC)C(=O)C(C(=O)/C=C/c2ccc(CC)cc2)=C1O | 3.8 (≈ 9.93 µM)
CC1=C(O)C(C)(C)C(=O)C(C(=O)/C=C/c2ccccc2)=C1O | 9 (≈ 30.2 µM)
COC1=C(C)C(=O)/C(=C(O)/C=C/c2nccs2)C(=O)C1(C)C | 3.5 (≈ 11 µM)
COC1=C(C)C(=O)/C(=C(O)/C=C/c2ccc(O)cc2)C(=O)C1(C)C | 3.1 (≈ 9.44 µM)
CCc1ccc(/C=C/C(O)=C2/C(=O)C(C)=C(OC)C(C)(C)C2=O)cc1 | 6.1 (≈ 17.9 µM)
COC1=C(C)C(=O)/C(=C(O)/C=C/c2cccc3ccccc23)C(=O)C1(C)C | 3.6 (≈ 9.93 µM)

Each compound was assayed on 1A9 (assay: Cytotoxicity against human 1A9 cells). Conditions: read-out: ED50 (the source's name).
Type: functional
Summary of the method: as §1

SMILES | EC50 [µg/mL]
COC1=C(C)C(=O)/C(=C(O)/C=C/c2cccs2)C(=O)C1(C)C | 4 (≈ 12.6 µM)
COC1=CC(O)=C(C(=O)/C=C/c2ccccc2)C(=O)C1(C)C | 3.6 (≈ 12.1 µM)
CCC1=C(OC)C(CC)(CC)C(=O)C(C(=O)/C=C/c2ccccc2)=C1O | 2.1 (≈ 5.92 µM)
CCC1=C(OC)C(CC)(CC)C(=O)C(C(=O)/C=C/c2ccc(C)cc2)=C1O | 4.3 (≈ 11.7 µM)
CCC1=C(OC)C(CC)(CC)C(=O)C(C(=O)/C=C/c2ccc(CC)cc2)=C1O | 3.8 (≈ 9.93 µM)
CC1=C(O)C(C)(C)C(=O)C(C(=O)/C=C/c2ccccc2)=C1O | 8 (≈ 26.8 µM)
COC1=C(C)C(=O)/C(=C(O)/C=C/c2nccs2)C(=O)C1(C)C | 3.5 (≈ 11 µM)
COC1=C(C)C(=O)/C(=C(O)/C=C/c2ccc(O)cc2)C(=O)C1(C)C | 2.9 (≈ 8.83 µM)
CCc1ccc(/C=C/C(O)=C2/C(=O)C(C)=C(OC)C(C)(C)C2=O)cc1 | 5.3 (≈ 15.6 µM)

These compounds were tested on HUVEC (assay: Antiangiogenesis activity against HUVEC). Conditions: Homo sapiens, read-out: ED50 (the source's name).
Type: functional
Summary of the method: (§2)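 HUVEC seeded at 1.5×10^3 per well in EGM-2; after 24 h (day zero) compound added in EGM-2 at 2× the desired concentration. Day-zero plate stained with crystal violet. Remaining plates kept 72 h at 37 °C, then stained with 0.5% crystal violet in 20% MeOH. Dye eluted with 1:1 EtOH:0.1 M sodium citrate and read at 540 nm. Run per the NCI Angiogenesis Resource Center protocol.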

SMILES | EC50 [µg/mL]
COC1=C(C)C(=O)/C(=C(O)/C=C/c2cccs2)C(=O)C1(C)C | < 4
CC1=C(O)C(C)(C)C(=O)C(C(=O)/C=C/c2ccccc2)=C1O | < 4
COC1=C(C)C(=O)/C(=C(O)/C=C/c2nccs2)C(=O)C1(C)C | < 4
COC1=C(C)C(=O)/C(=C(O)/C=C/c2ccc(O)cc2)C(=O)C1(C)C | < 4
COC1=C(C)C(=O)/C(=C(O)/C=C/c2cccc3ccccc23)C(=O)C1(C)C | < 4

Each compound was assayed on HCT-8 (assay: Cytotoxicity against human HCT8 cells). Conditions: read-out: ED50 (the source's name).
Type: functional
Summary of the method: as §1

SMILES | EC50 [µg/mL]
COC1=C(C)C(=O)/C(=C(O)/C=C/c2cccs2)C(=O)C1(C)C | 8.6 (≈ 27 µM)
COC1=CC(O)=C(C(=O)/C=C/c2ccccc2)C(=O)C1(C)C | 3.3 (≈ 11.1 µM)
CCC1=C(OC)C(CC)(CC)C(=O)C(C(=O)/C=C/c2ccccc2)=C1O | 2.8 (≈ 7.9 µM)
CCC1=C(OC)C(CC)(CC)C(=O)C(C(=O)/C=C/c2ccc(C)cc2)=C1O | 9.4 (≈ 25.5 µM)
CCC1=C(OC)C(CC)(CC)C(=O)C(C(=O)/C=C/c2ccc(CC)cc2)=C1O | 8.5 (≈ 22.2 µM)
CC1=C(O)C(C)(C)C(=O)C(C(=O)/C=C/c2ccccc2)=C1O | 15.8 (≈ 53 µM)
COC1=C(C)C(=O)/C(=C(O)/C=C/c2nccs2)C(=O)C1(C)C | 5.1 (≈ 16 µM)
COC1=C(C)C(=O)/C(=C(O)/C=C/c2ccc(O)cc2)C(=O)C1(C)C | 14.8 (≈ 45.1 µM)
CCc1ccc(/C=C/C(O)=C2/C(=O)C(C)=C(OC)C(C)(C)C2=O)cc1 | 10.5 (≈ 30.8 µM)
COC1=C(C)C(=O)/C(=C(O)/C=C/c2cccc3ccccc23)C(=O)C1(C)C | 2.3 (≈ 6.35 µM)

Each compound was assayed on PC-3 (assay: Cytotoxicity against human PC3 cells). Conditions: read-out: ED50 (the source's name).
Type: functional
Summary of the method: as §1

SMILES | EC50 [µg/mL]
COC1=C(C)C(=O)/C(=C(O)/C=C/c2cccs2)C(=O)C1(C)C | 18.2 (≈ 57.2 µM)
COC1=CC(O)=C(C(=O)/C=C/c2ccccc2)C(=O)C1(C)C | 14.2 (≈ 47.6 µM)
CCC1=C(OC)C(CC)(CC)C(=O)C(C(=O)/C=C/c2ccccc2)=C1O | 7.7 (≈ 21.7 µM)
CCC1=C(OC)C(CC)(CC)C(=O)C(C(=O)/C=C/c2ccc(C)cc2)=C1O | 15 (≈ 40.7 µM)
CCC1=C(OC)C(CC)(CC)C(=O)C(C(=O)/C=C/c2ccc(CC)cc2)=C1O | 15 (≈ 39.2 µM)
CC1=C(O)C(C)(C)C(=O)C(C(=O)/C=C/c2ccccc2)=C1O | 17.8 (≈ 59.7 µM)
COC1=C(C)C(=O)/C(=C(O)/C=C/c2nccs2)C(=O)C1(C)C | 10.8 (≈ 33.8 µM)
COC1=C(C)C(=O)/C(=C(O)/C=C/c2ccc(O)cc2)C(=O)C1(C)C | > 20
CCc1ccc(/C=C/C(O)=C2/C(=O)C(C)=C(OC)C(C)(C)C2=O)cc1 | 15.1 (≈ 44.4 µM)
COC1=C(C)C(=O)/C(=C(O)/C=C/c2cccc3ccccc23)C(=O)C1(C)C | 9 (≈ 24.8 µM)

What follows are compounds tested on KB (assay: Cytotoxicity against human KB cells). Conditions: read-out: ED50 (the source's name).
Type: functional
Summary of the method: as §1

SMILES | EC50 [µg/mL]
COC1=C(C)C(=O)/C(=C(O)/C=C/c2cccs2)C(=O)C1(C)C | 5.5 (≈ 17.3 µM)
COC1=CC(O)=C(C(=O)/C=C/c2ccccc2)C(=O)C1(C)C | 4.1 (≈ 13.7 µM)
CCC1=C(OC)C(CC)(CC)C(=O)C(C(=O)/C=C/c2ccccc2)=C1O | 2.8 (≈ 7.9 µM)
CCC1=C(OC)C(CC)(CC)C(=O)C(C(=O)/C=C/c2ccc(C)cc2)=C1O | 3 (≈ 8.14 µM)
CCC1=C(OC)C(CC)(CC)C(=O)C(C(=O)/C=C/c2ccc(CC)cc2)=C1O | 3.6 (≈ 9.41 µM)
CC1=C(O)C(C)(C)C(=O)C(C(=O)/C=C/c2ccccc2)=C1O | 10.5 (≈ 35.2 µM)
COC1=C(C)C(=O)/C(=C(O)/C=C/c2nccs2)C(=O)C1(C)C | 4.3 (≈ 13.5 µM)
COC1=C(C)C(=O)/C(=C(O)/C=C/c2ccc(O)cc2)C(=O)C1(C)C | 3.8 (≈ 11.6 µM)
CCc1ccc(/C=C/C(O)=C2/C(=O)C(C)=C(OC)C(C)(C)C2=O)cc1 | 6.9 (≈ 20.3 µM)
COC1=C(C)C(=O)/C(=C(O)/C=C/c2cccc3ccccc23)C(=O)C1(C)C | 2.8 (≈ 7.73 µM)

Each compound was assayed on A-431 (assay: Cytotoxicity against human A431 cells). Conditions: read-out: ED50 (the source's name).
Type: functional
Summary of the method: as §1

SMILES | EC50 [µg/mL]
COC1=C(C)C(=O)/C(=C(O)/C=C/c2cccs2)C(=O)C1(C)C | 10.8 (≈ 33.9 µM)
COC1=CC(O)=C(C(=O)/C=C/c2ccccc2)C(=O)C1(C)C | 7 (≈ 23.5 µM)
CCC1=C(OC)C(CC)(CC)C(=O)C(C(=O)/C=C/c2ccccc2)=C1O | 5.4 (≈ 15.2 µM)
CCC1=C(OC)C(CC)(CC)C(=O)C(C(=O)/C=C/c2ccc(C)cc2)=C1O | 10.3 (≈ 28 µM)
CCC1=C(OC)C(CC)(CC)C(=O)C(C(=O)/C=C/c2ccc(CC)cc2)=C1O | 9.8 (≈ 25.6 µM)
CC1=C(O)C(C)(C)C(=O)C(C(=O)/C=C/c2ccccc2)=C1O | 14 (≈ 46.9 µM)
COC1=C(C)C(=O)/C(=C(O)/C=C/c2nccs2)C(=O)C1(C)C | 6 (≈ 18.8 µM)
COC1=C(C)C(=O)/C(=C(O)/C=C/c2ccc(O)cc2)C(=O)C1(C)C | 14.9 (≈ 45.4 µM)
CCc1ccc(/C=C/C(O)=C2/C(=O)C(C)=C(OC)C(C)(C)C2=O)cc1 | 12 (≈ 35.3 µM)
COC1=C(C)C(=O)/C(=C(O)/C=C/c2cccc3ccccc23)C(=O)C1(C)C | 4.1 (≈ 11.3 µM)

These compounds were tested on HUVEC (assay: Cytotoxicity against HUVEC). Conditions: Homo sapiens, read-out: ED50 (the source's name).
Type: functional
Summary of the method: as §2

SMILES | EC50 [µg/mL]
COC1=C(C)C(=O)/C(=C(O)/C=C/c2cccs2)C(=O)C1(C)C | 2.5 (≈ 7.85 µM)
COC1=CC(O)=C(C(=O)/C=C/c2ccccc2)C(=O)C1(C)C | > 20
CC1=C(O)C(C)(C)C(=O)C(C(=O)/C=C/c2ccccc2)=C1O | 2.1 (≈ 7.04 µM)
COC1=C(C)C(=O)/C(=C(O)/C=C/c2nccs2)C(=O)C1(C)C | 1.6 (≈ 5.01 µM)
COC1=C(C)C(=O)/C(=C(O)/C=C/c2ccc(O)cc2)C(=O)C1(C)C | 4 (≈ 12.2 µM)
COC1=C(C)C(=O)/C(=C(O)/C=C/c2cccc3ccccc23)C(=O)C1(C)C | 1.8 (≈ 4.97 µM)

The compounds below were run on KB (assay: Cytotoxicity against human vincristine-resistant KB cells). Conditions: read-out: ED50 (the source's name).
Type: functional
Summary of the method: as §1

SMILES | EC50 [µg/mL]
COC1=C(C)C(=O)/C(=C(O)/C=C/c2cccs2)C(=O)C1(C)C | 3.4 (≈ 10.7 µM)
COC1=CC(O)=C(C(=O)/C=C/c2ccccc2)C(=O)C1(C)C | 2.9 (≈ 9.72 µM)
CCC1=C(OC)C(CC)(CC)C(=O)C(C(=O)/C=C/c2ccccc2)=C1O | 1.2 (≈ 3.39 µM)
CCC1=C(OC)C(CC)(CC)C(=O)C(C(=O)/C=C/c2ccc(C)cc2)=C1O | 1 (≈ 2.71 µM)
CCC1=C(OC)C(CC)(CC)C(=O)C(C(=O)/C=C/c2ccc(CC)cc2)=C1O | 2.6 (≈ 6.8 µM)
CC1=C(O)C(C)(C)C(=O)C(C(=O)/C=C/c2ccccc2)=C1O | 6.5 (≈ 21.8 µM)
COC1=C(C)C(=O)/C(=C(O)/C=C/c2nccs2)C(=O)C1(C)C | 3 (≈ 9.39 µM)
COC1=C(C)C(=O)/C(=C(O)/C=C/c2ccc(O)cc2)C(=O)C1(C)C | 3.8 (≈ 11.6 µM)
CCc1ccc(/C=C/C(O)=C2/C(=O)C(C)=C(OC)C(C)(C)C2=O)cc1 | 1.9 (≈ 5.58 µM)
COC1=C(C)C(=O)/C(=C(O)/C=C/c2cccc3ccccc23)C(=O)C1(C)C | 1.3 (≈ 3.59 µM)
